Source: publication PMC4629852 (Nature chemical biology, 2015)
Each block holds one molecule with its values, some of them ahead of it.

Columns and labels:
ERRα [1] = target: T1, ERRα (Homo sapiens, UniProt P11474); assay: ERRα degradation in MCF-7 cells by immunoblotting; assay type: cell-based
T1 sequence (P11474 1-423): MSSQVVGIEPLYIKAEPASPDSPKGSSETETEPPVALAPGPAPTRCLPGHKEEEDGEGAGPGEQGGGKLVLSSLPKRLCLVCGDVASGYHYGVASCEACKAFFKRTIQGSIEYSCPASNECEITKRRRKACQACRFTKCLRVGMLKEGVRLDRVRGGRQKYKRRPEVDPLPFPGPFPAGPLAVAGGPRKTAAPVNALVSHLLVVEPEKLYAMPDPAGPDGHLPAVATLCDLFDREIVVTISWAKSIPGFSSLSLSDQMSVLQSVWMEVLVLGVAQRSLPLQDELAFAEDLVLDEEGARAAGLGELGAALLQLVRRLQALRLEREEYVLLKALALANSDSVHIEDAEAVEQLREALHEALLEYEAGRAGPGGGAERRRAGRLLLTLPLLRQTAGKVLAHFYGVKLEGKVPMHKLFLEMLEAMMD
Summary of the method: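 MCF7 cells were grown in DMEM/F12 + 10% FBS at 37 °C, 5% CO₂. They were seeded at 70% confluency, attached overnight, then treated with test compound for 8 h. An optional 1 h pretreatment with 1 μM epoxomicin preceded compound. Lysates were BCA-normalised, run on 4–12% gels, transferred to PVDF, milk-blocked and probed overnight with anti-ERRα.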

HIF1α = assay: ODD-luciferase assay of HIF1α processing by VHL; assay type: cell-based
ERRα [2] = target: T1, ERRα; assay: Expression proteomics in MCF-7 cells; assay type: cell-based; settings: MCF-7, 100 nM and 500 nM, 4, 8 or 24 h
Summary of the method: (§1)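 MCF-7 cells were plated 1 day before treatment at 1 × 10⁶ cells/well in MEM + 10% FBS + 1% NEAA + sodium pyruvate. They were treated in biological duplicate for the indicated times, scraped into ice-cold PBS and lysed in 2% SDS (95 °C, 3 min). Benzonase digestion followed (37 °C, 1.5 h), then BCA. Proteins were reduced with DTT, alkylated with iodoacetamide, gel-separated, trypsin-digested and quantified by LC-MS/MS.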

BCR = target: T2, BCR (Homo sapiens, UniProt P11274); assay: Expression proteomics in MCF-7 cells; assay type: cell-based; settings: MCF-7, 500 nM, prolonged incubation, P < 0.05
T2 sequence (P11274 1-1271): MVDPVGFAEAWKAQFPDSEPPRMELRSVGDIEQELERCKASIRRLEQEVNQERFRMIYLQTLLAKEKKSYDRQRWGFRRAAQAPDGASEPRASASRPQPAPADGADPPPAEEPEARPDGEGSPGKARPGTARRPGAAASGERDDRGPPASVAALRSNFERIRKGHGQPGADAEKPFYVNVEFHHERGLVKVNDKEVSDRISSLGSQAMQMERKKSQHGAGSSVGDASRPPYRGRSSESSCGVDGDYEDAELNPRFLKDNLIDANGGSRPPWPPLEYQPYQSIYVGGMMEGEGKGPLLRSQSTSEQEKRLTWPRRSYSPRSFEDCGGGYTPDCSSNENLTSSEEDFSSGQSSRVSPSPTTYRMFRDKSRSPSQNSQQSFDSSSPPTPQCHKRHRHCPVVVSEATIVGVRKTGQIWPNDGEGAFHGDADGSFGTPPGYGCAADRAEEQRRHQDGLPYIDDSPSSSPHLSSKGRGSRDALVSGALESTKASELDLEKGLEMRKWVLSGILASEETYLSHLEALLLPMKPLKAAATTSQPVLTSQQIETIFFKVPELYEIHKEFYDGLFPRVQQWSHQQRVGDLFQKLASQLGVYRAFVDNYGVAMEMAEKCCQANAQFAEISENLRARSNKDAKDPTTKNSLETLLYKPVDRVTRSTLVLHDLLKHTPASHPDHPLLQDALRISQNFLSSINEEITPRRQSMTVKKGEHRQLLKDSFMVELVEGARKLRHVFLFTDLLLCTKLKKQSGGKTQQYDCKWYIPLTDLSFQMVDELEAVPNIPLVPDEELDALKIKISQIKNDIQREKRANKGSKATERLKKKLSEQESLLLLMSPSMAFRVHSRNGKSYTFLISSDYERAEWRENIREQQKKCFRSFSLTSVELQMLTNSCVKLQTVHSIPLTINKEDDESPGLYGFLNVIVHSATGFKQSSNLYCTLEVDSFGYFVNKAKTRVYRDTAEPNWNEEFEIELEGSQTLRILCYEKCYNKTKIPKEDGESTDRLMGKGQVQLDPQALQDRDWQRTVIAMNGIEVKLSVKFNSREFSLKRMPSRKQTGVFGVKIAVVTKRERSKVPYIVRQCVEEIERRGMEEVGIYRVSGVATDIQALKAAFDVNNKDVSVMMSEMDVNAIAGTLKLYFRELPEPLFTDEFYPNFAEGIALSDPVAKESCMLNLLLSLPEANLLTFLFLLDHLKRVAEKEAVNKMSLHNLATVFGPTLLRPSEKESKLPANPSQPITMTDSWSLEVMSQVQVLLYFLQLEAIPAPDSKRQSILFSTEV
Summary of the method: as §1

ERRα [3] = target: T3, ERRα (Mus musculus, UniProt O08580); assay: In vivo ERRα knockdown in mouse tissues, western blotting; settings: mice, 100 mg/kg i.p. every 8 h, four doses, ~5 h after last dose, vs vehicle
T3 sequence (O08580 1-422): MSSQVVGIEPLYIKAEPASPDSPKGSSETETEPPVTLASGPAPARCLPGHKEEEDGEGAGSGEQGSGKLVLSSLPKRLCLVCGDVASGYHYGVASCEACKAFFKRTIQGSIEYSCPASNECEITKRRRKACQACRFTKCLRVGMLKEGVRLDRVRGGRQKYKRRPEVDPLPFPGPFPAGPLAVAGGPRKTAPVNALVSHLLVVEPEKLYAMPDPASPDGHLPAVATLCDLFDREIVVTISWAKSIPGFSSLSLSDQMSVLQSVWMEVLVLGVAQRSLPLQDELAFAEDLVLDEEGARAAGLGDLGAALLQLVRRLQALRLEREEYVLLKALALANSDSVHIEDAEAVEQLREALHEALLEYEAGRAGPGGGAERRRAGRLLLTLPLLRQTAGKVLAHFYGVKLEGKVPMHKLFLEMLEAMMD

ERRα [4] = target: T1, ERRα; assay: In vivo ERRα knockdown in MDA-MB-231 tumor xenografts in mice, western blotting; settings: 100 mg/kg i.p. every 8 h, four doses, ~5 h after last dose, vs vehicle
VHL complex = VHL complex (Homo sapiens, UniProt P40337); assay: Competitive binding fluorescence polarization vs HIF1α-derived peptide
RIPK2 [5] = target: T4, RIPK2 (Homo sapiens, UniProt O43353); assay: RIPK2 degradation in THP-1 monocytes by immunoblotting; assay type: cell-based
Summary of the method: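 THP-1 cells were cultured in RPMI 1640 + 10% FBS at 37 °C, 5% CO₂. Cells (5 × 10⁶) were treated with a dose range for 16 h, or at 30 nM for a time course. Options were a 1 h pretreatment with 1 μM epoxomicin, or washout after 4 h with PBS washes and fresh medium. RIPK2 was detected by western blot.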

THP-1 cells = assay: Cellular toxicity; assay type: cell-based, human; settings: any concentration, Supplementary Fig. 7
[6] = target: VHL-RIPK2 ternary complex (Homo sapiens, UniProt O43353+P40337); assay type: binding; settings: THP-1 lysate
Summary of the method: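 THP-1 lysate in Tris/glycerol/MgCl₂/NaCl/vanadate/0.008% NP40 buffer was adjusted to 5 mg ml⁻¹. Lysate (10 mg protein) was incubated with compound at 3, 30 or 300 nM, or DMSO, for 2 h at 4 °C. It was then captured for 2 h at 4 °C on anti-VHL or IgG1κ control agarose beads. Eluates were analysed by immunoblot and LC-MS, as log₂ fold changes over replicates (≥2 unique peptides).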

RIPK2 [7] = target: RIPK2 (Homo sapiens, UniProt O43353+P40337); assay: In vitro ubiquitination in reconstituted E1-E2-VHL cascade; assay type: biochemical
Summary of the method: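 Three-stage reaction at room temperature. First, RIPK2 (500 nM final) was autophosphorylated with [³²P]γ-ATP for 10 min in Tris/KCl/Mg/Mn/DTT buffer, pH 7.5. Ubiquitination buffer (2 mM ATP) was then added with VHL (250 nM final) and test compound at various concentrations. Separately, UbE1 (25 nM), Ubc4 (250 nM) and ubiquitin (116 μM) were precharged. The mixtures were combined and quenched over time. ³²P was converted to moles of RIPK2 (five phosphopeptides) and compared with moles of compound.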

MAPKAPK3 [8] = target: T5, MAPKAPK3 (Homo sapiens, UniProt Q16644); assay: Kinobeads competition binding; settings: below the limit of detection
RIPK2 [9] = target: T4, RIPK2; assay: Expression proteomics in THP-1 cells; assay type: cell-based; settings: THP-1, 30 nM, 6, 18 and 24 h
MAPKAPK3 [10] = target: T5, MAPKAPK3; assay: Expression proteomics in THP-1 cells; assay type: cell-based; settings: THP-1, 30 nM; of ~7,000 proteins only RIPK2 and MAPKAPK3
Summary of the method: (§2)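 THP-1 cells were seeded at 3 × 10⁶ cells/well in RPMI1640 + 10% heat-inactivated FBS. They were exposed to 30 nM test compound for 6, 18 or 24 h; the 18 h arm was run in biological duplicate. Cells were collected on ice, washed twice in cold PBS, snap-frozen and SDS-lysed. Proteins were reduced, alkylated, gel-separated, trypsin-digested and quantified proteome-wide by LC-MS/MS.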

RIPK3, ABL and TESK = assay: Expression proteomics in THP-1 cells; assay type: cell-based, human; settings: THP-1, 30 nM
Summary of the method: as §2

- decrease in normalized ERRα levels (ERRα [1]; MCF-7, 1 h pretreatment with 1 μM epoxomicin): 5%
- maximal level of degradation (Dmax) (ERRα [1]; MCF-7 cells, 8 h): 86%
- stabilization of HIF1α (ODD-luciferase) (HIF1α; concentrations up to 30 μM): did not stabilize HIF1α
- ERRα levels (ERRα [2]): decreased levels of ERRα
- BCR levels (BCR): downregulated
- reduction of ERRα levels in heart (ERRα [3]): approximately 44%
- reduction of ERRα levels in kidney (ERRα [3]): approximately 44%
- reduction of ERRα levels in MDA-MB-231 tumors (ERRα [4]): ~39%
Compound: COc1cc(/C=C2\SC(=O)N(CCOCCC(=O)N[C@H](C(=O)N3C[C@H](O)C[C@H]3C(=O)NCc3ccc(-c4scnc4C)cc3)C(C)(C)C)C2=O)ccc1Oc1ccc(C#N)cc1C(F)(F)F [PROTAC_ERRα]

- reduction of ERRα protein levels (ERRα [1]; MCF-7, at concentrations at which the active PROTAC reduced ERRα levels by 50%): ~ 20%
Compound: COc1cc(/C=C2\SC(=O)N(CCOCCC(=O)N[C@H](C(=O)N3C[C@@H](O)C[C@H]3C(=O)NCc3ccc(-c4scnc4C)cc3)C(C)(C)C)C2=O)ccc1Oc1ccc(C#N)cc1C(F)(F)F [PROTAC_ERRα_epi]

Compound: Cc1ncsc1-c1ccc(CNC(=O)[C@@H]2C[C@@H](O)CN2C(=O)[C@@H](NC(=O)COCCOCCOCCOCCOc2cc3nccc(Nc4ccc5scnc5c4)c3cc2S(=O)(=O)C(C)(C)C)C(C)(C)C)cc1 [PROTAC_RIPK2]
- IC50 (VHL complex; competition with HIF1α-derived peptide for VHL complex): 660 nM
- window between RIPK2 degradation and modulation of endogenous VHL function (RIPK2 [5]; RIPK2 degradation vs ODD-luciferase): > 1,000 fold
- earliest time at which RIPK2 degradation was observed (RIPK2 [5]; THP-1, 30 nM): 1 h
- time at which RIPK2 degradation was nearly complete (RIPK2 [5]; THP-1, 30 nM): 4 h
- time for protein levels to recover to pre-treatment levels after removal (RIPK2 [5]; THP-1, 4 h pretreatment with 30 nM, washout): ≤ 24 h
- RIPK2 protein levels at high concentration (hook effect) (RIPK2 [5]; THP-1, 16 h, 30 μM): returning to basal levels
- Dmax (RIPK2 [5]; THP-1, 16 h, at concentrations of 10 nM and higher): > 95%
- stabilization of HIF1α (ODD-luciferase) (HIF1α; 30 μM): modest stabilization of HIF1α
- effect on ODD-luciferase levels (HIF1α; concentrations up to 3 μM): no effect
- cellular toxicity (THP-1 cells): No cellular toxicity
- co-recruitment of RIPK2 over background ([6]; 30 nM): up to 16 fold
- change of RIPK2 enrichment ([6]; 300 nM versus 30 nM): reduced by two-fold
- stoichiometry (modified RIPK2 to PROTAC) (RIPK2 [7]; 2.0 pmol PROTAC, final time point): 2.0
- modified RIPK2 (RIPK2 [7]; 2.0 pmol PROTAC, final time point (35 min), 500 nM RIPK2): 4.0 pmol
- Kd (MAPKAPK3 [8]): > 3000 nM
- RIPK2 levels (RIPK2 [9]): induced the degradation of RIPK2 from 6 h onwards
- MAPKAPK3 levels (MAPKAPK3 [10]): significantly degraded
- levels of other kinases bound (RIPK3, ABL and TESK) (RIPK3, ABL and TESK): not degraded

- binding to VHL (VHL complex; concentrations up to 10 μM): no binding to VHL
- degradation of RIPK2 (RIPK2 [5]; THP-1 cells, Supplementary Fig. 6f): no degradation of RIPK2
- ubiquitination of RIPK2 (RIPK2 [7]; any concentration (50, 100, 200 nM), up to 35 min): unable to induce ubiquitination
Compound: Cc1ncsc1-c1ccc(CNC(=O)[C@H]2C[C@H](O)CN2C(=O)[C@@H](NC(=O)COCCOCCOCCOCCOc2cc3nccc(Nc4ccc5scnc5c4)c3cc2S(=O)(=O)C(C)(C)C)C(C)(C)C)cc1 [PROTAC_RIPK2_epi]
- enrichment of RIPK2 in VHL immunoprecipitate [6]: did not influence the immune-captured proteins or enrich RIPK2 levels
- RIPK2 levels (RIPK2 [9]): neither the PROTAC_RIPK2_epi nor the RIPK2 ligand affected RIPK2 levels
